Experimental data as given in ChEMBL document CHEMBL1154610, “Discovery and preclinical evaluation of [4-[[1-(3-fluorophenyl)methyl]-1H-indazol-5-ylamino]-5-methylpyrrolo[2,1-f][1,2,4]triazin-6-yl]carbamic acid, (3S)-3-morpholinylmethyl ester (BMS-599626), a selective and orally efficacious inhibitor of human epidermal growth factor receptor 1 and 2 kinases” (J Med Chem, 2009).
The source made the active and inactive calls. The rule behind the calls is not given here.

What was measured:
L2987 [1] = assay: Antitumor activity against human L2987 cells xenografted in athymic mouse at 180 mg/kg, po qd for 14 days; type: functional; conditions: L2987, 336 h, read-out: TGI
Procedure, shortened: (§1)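 Xenograft-bearing mice dosed orally once daily in propylene glycol/Tween80/water (40:10:50). TGI taken as percent tumor growth inhibition during treatment; significance from mean tumor weight at end of treatment; body weight loss and morbidity monitored.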

NCI-N87 [2] = assay: Antiproliferative activity against human NCI-N87 cells after 72 hrs by MTT assay; type: functional, cell-based; conditions: NCI-N87, 72 h
[3] = Clearance in cynomolgus monkey at 5 mg/kg, iv; type: ADME, organism-based, Macaca fascicularis; set-up: dose 5 mg/kg, route intravenous; conditions: in vivo
[4] = target: T1, Epidermal growth factor receptor and ErbB2 (HER1 and HER2) (Homo sapiens) (UniProt P04626+P00533); assay: Inhibition of HER1/HER2 phosphorylation in human N87 cells by Western blot; type: cell-based; conditions: NCI-N87
[5] = target: Voltage-gated inwardly rectifying potassium channel KCNH2 (Homo sapiens, UniProt Q12809); assay: Inhibition of human ERG expressed in HEK cells; type: cell-based, HEK293
A2780 = assay: Antiproliferative activity against human A2780 cells after 72 hrs by MTT assay; type: functional, cell-based; conditions: A2780, 72 h
Procedure, shortened: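 Cell proliferation IC50 reported as the mean of three independent determinations. BT474 is a breast line (HER2+++/HER1+); A2780 serves as a HER-independent control.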

Mus musculus [6] = assay: Plasma concentration in BALB/c mouse at 50 mg/kg, po; type: ADME, organism-based; set-up: dose 50 mg/kg, route oral; conditions: in vivo
Procedure, shortened: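 Compound given orally at 50 mg/kg as a solution in PEG400/Tween80/water (40:10:50) to three Balb/C mice. Plasma sampled over 4 h after dosing; AUC(0-4h), Cmax and 4 h concentration reported.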

[7] = Mean residence time in dog at 1.5 mg/kg, iv; type: ADME, organism-based, Canis lupus familiaris; set-up: dose 1.5 mg/kg, route intravenous; conditions: in vivo
[8] = target: Epidermal growth factor receptor (Homo sapiens, UniProt P00533); assay: Inhibition of human recombinant HER1 expressed in Sf9 cells by liquid scintillation counting
Cytochrome P450 2C9 = Cytochrome P450 2C9 (Homo sapiens, UniProt P11712); assay: Inhibition of human CYP2C9; type: ADME
[9] = Mean residence time in mouse at 25 mg/kg, iv; type: ADME, organism-based; set-up: dose 25 mg/kg, route intravenous; conditions: in vivo
[10] = target: T1, Epidermal growth factor receptor and ErbB2 (HER1 and HER2) (Homo sapiens); assay: Inhibition of HER1/HER2-mediated MAPK phosphorylation in human GEO cells by Western blot; type: cell-based
[11] = Half life in rat plasma at 10 mg/kg, po; type: ADME, organism-based; set-up: dose 10 mg/kg, route oral
[12] = Antiproliferative activity against mouse SAL2 cells after 72 hrs by MTT assay; type: functional, cell-based; conditions: SAL2, 72 h
Cytochrome P450 2C19 = Cytochrome P450 2C19 (Homo sapiens, UniProt P33261); assay: Inhibition of human CYP2C19; type: ADME
NCI-N87 [13] = assay: Antitumor activity against human NCI-N87 cells xenografted in athymic mouse at 120 mg/kg, po qd for 21 days; type: functional; conditions: NCI-N87, 504 h, read-out: TGI; procedure, shortened: as §1
[14] = Cmax in rat at 10 mg/kg, po; type: ADME, organism-based; set-up: dose 10 mg/kg, route oral; conditions: in vivo
Cytochrome P450 1A2 = target: T2, Cytochrome P450 1A2 (Homo sapiens, UniProt P05177); assay: Inhibition of human CYP1A2; type: ADME
T2 sequence (P05177 whole entry): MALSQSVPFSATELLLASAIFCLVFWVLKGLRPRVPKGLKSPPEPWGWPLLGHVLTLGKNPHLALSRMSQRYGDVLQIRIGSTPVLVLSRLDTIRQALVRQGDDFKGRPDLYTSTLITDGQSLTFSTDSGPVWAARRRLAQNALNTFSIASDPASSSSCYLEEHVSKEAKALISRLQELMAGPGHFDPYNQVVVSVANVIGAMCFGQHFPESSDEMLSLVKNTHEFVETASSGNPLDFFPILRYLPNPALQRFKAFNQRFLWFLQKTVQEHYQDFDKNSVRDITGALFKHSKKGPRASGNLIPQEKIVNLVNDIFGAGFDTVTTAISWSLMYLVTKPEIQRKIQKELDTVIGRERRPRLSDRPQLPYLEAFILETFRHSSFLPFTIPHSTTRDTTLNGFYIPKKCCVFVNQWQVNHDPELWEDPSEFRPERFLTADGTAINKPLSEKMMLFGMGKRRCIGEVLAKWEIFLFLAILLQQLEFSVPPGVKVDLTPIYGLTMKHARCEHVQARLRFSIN

[15] = Half life in cynomolgus monkey plasma at 5 mg/kg, po; type: ADME, organism-based, Macaca fascicularis; set-up: dose 5 mg/kg, route oral
[16] = Oral bioavailability in rat at 10 mg/kg; type: ADME, organism-based; conditions: in vivo
[17] = target: T1, Epidermal growth factor receptor and ErbB2 (HER1 and HER2) (Homo sapiens); assay: Inhibition of HER1/HER2-mediated AKT phosphorylation in human GEO cells by Western blot; type: cell-based
[18] = target: Receptor tyrosine-protein kinase erbB-4 (Homo sapiens, UniProt Q15303); assay: Inhibition of human recombinant HER4 expressed in Sf9 cells by liquid scintillation counting
L2987 [19] = assay: Antitumor activity against human L2987 cells xenografted in athymic mouse at 30 mg/kg, po qd for 14 days; type: functional; conditions: L2987, 336 h, read-out: TGI; procedure, shortened: as §1
Mus musculus [20] = species on record: Mus musculus; assay: Toxicity in athymic mouse bearing human tumor cells assessed as mortality; type: organism-based
Procedure, shortened: (§2)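 Mice carried human tumor xenografts (L2987, GEO, KPL4, N87) and were dosed orally once daily in propylene glycol/Tween80/water (40:10:50), with a q.d. × 21 schedule given. The L2987 dose levels included 30, 60 and 180 mg/kg. Toxicity was monitored during treatment as significant weight loss or morbidity.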

[21] = target: Receptor tyrosine-protein kinase erbB-2 (Homo sapiens, UniProt P04626); assay: Inhibition of human recombinant HER2 expressed in Sf9 cells by liquid scintillation counting
Mus musculus [22] = species on record: Mus musculus; assay: Toxicity in athymic mouse bearing human tumor cells assessed as weight loss; type: organism-based; procedure, shortened: as §2
NCI-N87 [23] = assay: Antitumor activity against human NCI-N87 cells xenografted in athymic mouse at 180 mg/kg, po qd for 21 days; type: functional; conditions: NCI-N87, 504 h, read-out: TGI; procedure, shortened: as §1
[24] = Cmax in dog at 25 mg/kg, po; type: ADME, organism-based, Canis lupus familiaris; set-up: dose 25 mg/kg, route oral; conditions: in vivo
[25] = Cmax in cynomolgus monkey at 5 mg/kg, po; type: ADME, organism-based, Macaca fascicularis; set-up: dose 5 mg/kg, route oral; conditions: in vivo
[26] = Antitumor activity against human GEO cells xenografted in athymic mouse at 60 mg/kg, po qd for 14 days; type: functional; conditions: 336 h, read-out: TGI; procedure, shortened: as §1
[27] = Oral bioavailability in cynomolgus monkey at 5 mg/kg; type: ADME, organism-based, Macaca fascicularis; conditions: in vivo
[28] = Protein binding in rat plasma at 10 uM by equilibrium dialysis; type: ADME, cell-free; conditions: read-out: PPB (converted)
[29] = AUC (0 to 24 hrs) in cynomolgus monkey at 5 mg/kg, po; type: ADME, organism-based, Macaca fascicularis; set-up: time < 24 hr, dose 5 mg/kg, route oral; conditions: plasma
Procedure, shortened: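 Monkeys were dosed orally at 5 mg/kg as a solution in PEG400/Tween80/water (50:0.1:50).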

[30] = Mean residence time in rat at 2.5 mg/kg, iv; type: ADME, organism-based; set-up: dose 2.5 mg/kg, route intravenous; conditions: in vivo
[31] = target: T1, Epidermal growth factor receptor and ErbB2 (HER1 and HER2) (Homo sapiens); assay: Inhibition of epidermal growth factor-induced HER1/HER2 heterodimer formation in human AU565 cells at 1 uM by immunoprecipitation; type: cell-based
[32] = AUC (0 to 4 hrs) in BALB/c mouse at 50 mg/kg, po; type: ADME, organism-based; set-up: time < 4 hr, dose 50 mg/kg, route oral; conditions: plasma
[33] = Tmax in dog at 25 mg/kg, po; type: ADME, organism-based, Canis lupus familiaris; set-up: dose 25 mg/kg, route oral; conditions: in vivo
Procedure, shortened: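 Dog PK, average of two animals. Compound dosed as a PEG400/Tween80/water (50:0.1:50) solution, orally at 25 mg/kg and iv at 1.5 mg/kg. Oral data give Tmax; iv data give Vss.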

[34] = Effect on action potential parameters in rabbit purkinje fiber up to 30 uM; type: ADME, tissue-based, Oryctolagus cuniculus

Receptor tyrosine-protein kinase erbB-2, sequence (P04626 whole entry): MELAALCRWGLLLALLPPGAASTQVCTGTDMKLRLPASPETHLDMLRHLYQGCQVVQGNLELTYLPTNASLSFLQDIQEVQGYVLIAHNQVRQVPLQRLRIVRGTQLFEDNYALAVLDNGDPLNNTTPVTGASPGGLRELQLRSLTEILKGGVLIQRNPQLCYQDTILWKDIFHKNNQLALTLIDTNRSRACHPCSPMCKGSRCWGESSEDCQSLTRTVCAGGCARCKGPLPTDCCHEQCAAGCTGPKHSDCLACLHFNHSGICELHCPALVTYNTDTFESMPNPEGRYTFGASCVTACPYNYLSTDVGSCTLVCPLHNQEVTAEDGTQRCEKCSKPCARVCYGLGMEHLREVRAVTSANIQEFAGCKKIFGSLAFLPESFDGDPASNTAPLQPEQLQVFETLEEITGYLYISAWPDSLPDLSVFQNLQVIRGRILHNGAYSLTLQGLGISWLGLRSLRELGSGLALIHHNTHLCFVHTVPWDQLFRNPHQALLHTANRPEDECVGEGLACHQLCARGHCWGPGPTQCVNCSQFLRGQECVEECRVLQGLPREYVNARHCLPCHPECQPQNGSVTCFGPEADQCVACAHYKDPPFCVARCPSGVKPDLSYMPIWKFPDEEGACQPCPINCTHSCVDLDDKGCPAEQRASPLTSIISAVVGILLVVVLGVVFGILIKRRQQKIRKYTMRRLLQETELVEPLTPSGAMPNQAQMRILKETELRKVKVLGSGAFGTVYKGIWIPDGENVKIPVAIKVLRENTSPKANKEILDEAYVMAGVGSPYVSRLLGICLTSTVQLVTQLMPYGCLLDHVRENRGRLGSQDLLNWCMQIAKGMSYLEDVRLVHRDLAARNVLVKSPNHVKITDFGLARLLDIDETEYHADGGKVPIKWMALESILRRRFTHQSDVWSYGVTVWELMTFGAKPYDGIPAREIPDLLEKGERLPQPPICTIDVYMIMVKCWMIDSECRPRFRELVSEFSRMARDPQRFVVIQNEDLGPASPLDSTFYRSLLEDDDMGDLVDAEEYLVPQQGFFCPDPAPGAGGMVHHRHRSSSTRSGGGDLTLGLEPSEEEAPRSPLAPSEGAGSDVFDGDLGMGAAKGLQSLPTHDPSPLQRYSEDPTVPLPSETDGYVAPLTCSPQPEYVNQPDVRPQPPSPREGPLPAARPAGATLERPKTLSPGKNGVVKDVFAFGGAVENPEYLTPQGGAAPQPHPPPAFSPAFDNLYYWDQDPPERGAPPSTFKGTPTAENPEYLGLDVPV
Cytochrome P450 2C9, sequence (P11712 whole entry): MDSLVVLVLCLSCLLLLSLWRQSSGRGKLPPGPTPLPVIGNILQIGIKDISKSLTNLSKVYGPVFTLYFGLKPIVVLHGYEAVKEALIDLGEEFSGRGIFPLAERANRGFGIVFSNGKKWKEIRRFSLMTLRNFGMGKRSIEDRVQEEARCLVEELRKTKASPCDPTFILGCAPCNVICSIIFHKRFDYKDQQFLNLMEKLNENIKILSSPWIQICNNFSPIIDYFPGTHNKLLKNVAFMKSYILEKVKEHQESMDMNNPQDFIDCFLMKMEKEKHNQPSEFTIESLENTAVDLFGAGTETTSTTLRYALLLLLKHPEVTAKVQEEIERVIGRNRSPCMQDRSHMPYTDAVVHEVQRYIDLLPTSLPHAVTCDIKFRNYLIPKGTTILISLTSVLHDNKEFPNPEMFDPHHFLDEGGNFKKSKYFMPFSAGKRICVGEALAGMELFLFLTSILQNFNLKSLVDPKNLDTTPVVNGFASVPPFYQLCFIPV
Voltage-gated inwardly rectifying potassium channel KCNH2, sequence (Q12809 whole entry): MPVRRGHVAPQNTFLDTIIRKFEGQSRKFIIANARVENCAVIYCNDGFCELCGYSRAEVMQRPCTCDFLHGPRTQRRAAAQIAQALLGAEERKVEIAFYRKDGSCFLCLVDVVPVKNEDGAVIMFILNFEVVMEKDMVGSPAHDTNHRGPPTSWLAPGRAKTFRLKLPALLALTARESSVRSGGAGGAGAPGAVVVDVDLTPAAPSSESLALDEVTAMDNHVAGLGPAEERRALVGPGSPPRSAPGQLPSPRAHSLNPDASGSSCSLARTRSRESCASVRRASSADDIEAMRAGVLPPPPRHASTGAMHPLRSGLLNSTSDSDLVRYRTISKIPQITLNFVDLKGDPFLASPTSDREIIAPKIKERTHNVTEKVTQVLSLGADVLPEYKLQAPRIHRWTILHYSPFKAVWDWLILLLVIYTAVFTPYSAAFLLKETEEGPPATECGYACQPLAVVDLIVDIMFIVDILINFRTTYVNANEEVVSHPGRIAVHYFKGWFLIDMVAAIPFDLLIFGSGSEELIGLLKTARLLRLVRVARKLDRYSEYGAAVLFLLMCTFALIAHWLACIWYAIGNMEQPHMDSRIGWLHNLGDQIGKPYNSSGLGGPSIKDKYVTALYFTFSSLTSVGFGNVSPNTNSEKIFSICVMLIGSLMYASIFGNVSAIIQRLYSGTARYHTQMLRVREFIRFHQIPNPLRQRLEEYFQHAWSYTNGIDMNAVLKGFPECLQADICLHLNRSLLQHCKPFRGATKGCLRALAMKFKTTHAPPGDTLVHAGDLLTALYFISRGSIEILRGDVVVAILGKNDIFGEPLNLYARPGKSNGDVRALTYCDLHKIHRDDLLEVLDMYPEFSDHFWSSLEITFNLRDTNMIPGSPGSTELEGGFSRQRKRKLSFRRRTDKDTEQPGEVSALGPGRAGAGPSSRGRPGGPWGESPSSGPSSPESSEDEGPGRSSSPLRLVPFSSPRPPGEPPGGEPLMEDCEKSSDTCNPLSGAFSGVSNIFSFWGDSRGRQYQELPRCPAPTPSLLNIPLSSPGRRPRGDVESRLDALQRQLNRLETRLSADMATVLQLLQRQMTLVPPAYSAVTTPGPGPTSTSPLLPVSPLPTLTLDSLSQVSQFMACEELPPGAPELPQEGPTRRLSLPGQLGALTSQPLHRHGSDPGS
Receptor tyrosine-protein kinase erbB-4, sequence (Q15303 whole entry): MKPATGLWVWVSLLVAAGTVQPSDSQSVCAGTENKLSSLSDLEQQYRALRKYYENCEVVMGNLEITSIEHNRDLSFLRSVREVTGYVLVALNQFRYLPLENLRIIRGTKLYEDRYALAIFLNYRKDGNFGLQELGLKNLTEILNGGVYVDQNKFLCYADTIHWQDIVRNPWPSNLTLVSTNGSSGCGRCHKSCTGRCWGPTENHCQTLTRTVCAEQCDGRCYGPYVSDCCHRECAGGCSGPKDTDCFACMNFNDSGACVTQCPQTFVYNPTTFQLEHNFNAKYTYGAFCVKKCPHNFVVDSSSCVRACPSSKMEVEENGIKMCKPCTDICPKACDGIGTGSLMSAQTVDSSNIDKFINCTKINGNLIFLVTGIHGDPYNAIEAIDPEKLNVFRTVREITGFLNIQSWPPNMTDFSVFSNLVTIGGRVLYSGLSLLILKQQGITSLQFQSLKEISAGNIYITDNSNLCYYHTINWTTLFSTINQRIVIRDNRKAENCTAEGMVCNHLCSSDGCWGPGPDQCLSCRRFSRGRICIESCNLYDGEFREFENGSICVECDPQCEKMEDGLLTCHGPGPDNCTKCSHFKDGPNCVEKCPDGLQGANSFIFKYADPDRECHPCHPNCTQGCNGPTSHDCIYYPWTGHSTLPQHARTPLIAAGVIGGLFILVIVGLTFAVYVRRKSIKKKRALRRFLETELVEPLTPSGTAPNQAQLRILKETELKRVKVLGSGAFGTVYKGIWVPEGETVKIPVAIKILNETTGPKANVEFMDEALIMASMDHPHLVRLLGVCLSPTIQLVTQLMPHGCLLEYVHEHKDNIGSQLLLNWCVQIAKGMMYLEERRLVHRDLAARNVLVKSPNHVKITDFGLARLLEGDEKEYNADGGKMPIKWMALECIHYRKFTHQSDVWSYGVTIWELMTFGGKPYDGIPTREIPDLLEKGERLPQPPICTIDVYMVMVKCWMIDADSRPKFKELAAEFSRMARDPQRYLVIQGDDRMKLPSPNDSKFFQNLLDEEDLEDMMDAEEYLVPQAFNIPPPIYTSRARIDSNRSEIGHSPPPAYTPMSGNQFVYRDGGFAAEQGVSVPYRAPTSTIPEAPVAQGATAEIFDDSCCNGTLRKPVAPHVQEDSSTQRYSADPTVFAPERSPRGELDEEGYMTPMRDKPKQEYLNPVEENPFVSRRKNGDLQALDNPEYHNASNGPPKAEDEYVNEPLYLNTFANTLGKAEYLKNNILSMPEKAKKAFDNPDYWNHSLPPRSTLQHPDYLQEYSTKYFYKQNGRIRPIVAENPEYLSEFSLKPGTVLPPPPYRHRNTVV
Cytochrome P450 2C19, sequence (P33261 whole entry): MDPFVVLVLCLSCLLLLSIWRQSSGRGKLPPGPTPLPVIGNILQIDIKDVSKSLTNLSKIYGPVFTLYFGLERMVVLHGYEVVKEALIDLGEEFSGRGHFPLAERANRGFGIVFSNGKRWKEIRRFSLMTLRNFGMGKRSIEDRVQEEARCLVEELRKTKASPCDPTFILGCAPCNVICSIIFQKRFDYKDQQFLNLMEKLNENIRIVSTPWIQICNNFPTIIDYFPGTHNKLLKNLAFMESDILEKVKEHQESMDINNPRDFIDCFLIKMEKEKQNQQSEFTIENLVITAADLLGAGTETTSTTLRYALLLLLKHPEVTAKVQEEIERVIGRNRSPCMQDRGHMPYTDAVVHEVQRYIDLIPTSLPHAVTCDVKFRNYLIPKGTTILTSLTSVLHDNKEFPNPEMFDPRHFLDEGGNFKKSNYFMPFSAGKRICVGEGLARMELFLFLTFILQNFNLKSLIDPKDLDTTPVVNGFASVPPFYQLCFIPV

Structure (SMILES): Cc1c(NC(=O)OC[C@@H]2COCCN2)cn2ncnc(Nc3ccc4c(cnn4Cc4cccc(F)c4)c3)c12 [AC-480]
- inhibition in vivo at 180 mg/kg (L2987 [1]): 99%
- IC50 (NCI-N87 [2]): 450 nM
- clearance [3]: 10.5 mL/min/kg
- inhibition [4]: Dose-dependent effect
- IC50 [5]: 4000 nM
- IC50 (A2780): > 10000 nM
- concentration (Mus musculus [6]): 4100 nM
- MRT [7]: 6.9 h
- IC50 [8]: 32 nM
- IC50 (Cytochrome P450 2C9): 12000 nM
- MRT [9]: 3.7 h
- inhibition [10]: Dose-dependent effect
- half-life [11]: 2.8 h
- IC50 [12]: 240 nM
- IC50 (Cytochrome P450 2C19): 10000 nM
- inhibition in vivo at 120 mg/kg (NCI-N87 [13]): 81%
- Cmax [14]: 600 nM
- IC50 (Cytochrome P450 1A2): > 40000 nM
- half-life [15]: 5.7 h
- bioavailability [16]: 40%
- inhibition [17]: Dose-dependent effect
- IC50 [18]: 190 nM
- inhibition in vivo at 30 mg/kg (L2987 [19]): < 50%
- Activity (Mus musculus [20]): Non-toxic
- IC50 [21]: 22 nM
- Activity (Mus musculus [22]): Non-toxic
- inhibition in vivo at 180 mg/kg (NCI-N87 [23]): 71%
- Cmax [24]: 1200 nM
- Cmax [25]: 500 nM
- inhibition in vivo at 60 mg/kg [26]: 39%
- bioavailability [27]: 31%
- fraction unbound at 10 µM [28]: 0.029
- AUC(0-t) at 24 h [29]: 3.6 µM·h
- MRT [30]: 2.8 h
- inhibition [31]: Active
- AUC(0-t) at 4 h [32]: 13.3 µM·h
- Tmax [33]: 2.3 h
- Activity [34]: Non-toxic
